Source: article PMC4646787 (Science Advances, 2015)
Non-standard residues stand in square brackets, D forms with d. Residues, ends and D or L forms follow the SMILES beside them. sY = N[C@@H](Cc1ccc(OS(=O)(=O)O)cc1)C(=O)O

Tests used:
XA21 [1] = target: T1, XA21 (Oryza sativa subsp. indica, UniProt Q1MX30); assay: ROS production; assay type: cell-based, rice (Oryza sativa ssp. japonica)
T1 sequence (Q1MX30 24-1025): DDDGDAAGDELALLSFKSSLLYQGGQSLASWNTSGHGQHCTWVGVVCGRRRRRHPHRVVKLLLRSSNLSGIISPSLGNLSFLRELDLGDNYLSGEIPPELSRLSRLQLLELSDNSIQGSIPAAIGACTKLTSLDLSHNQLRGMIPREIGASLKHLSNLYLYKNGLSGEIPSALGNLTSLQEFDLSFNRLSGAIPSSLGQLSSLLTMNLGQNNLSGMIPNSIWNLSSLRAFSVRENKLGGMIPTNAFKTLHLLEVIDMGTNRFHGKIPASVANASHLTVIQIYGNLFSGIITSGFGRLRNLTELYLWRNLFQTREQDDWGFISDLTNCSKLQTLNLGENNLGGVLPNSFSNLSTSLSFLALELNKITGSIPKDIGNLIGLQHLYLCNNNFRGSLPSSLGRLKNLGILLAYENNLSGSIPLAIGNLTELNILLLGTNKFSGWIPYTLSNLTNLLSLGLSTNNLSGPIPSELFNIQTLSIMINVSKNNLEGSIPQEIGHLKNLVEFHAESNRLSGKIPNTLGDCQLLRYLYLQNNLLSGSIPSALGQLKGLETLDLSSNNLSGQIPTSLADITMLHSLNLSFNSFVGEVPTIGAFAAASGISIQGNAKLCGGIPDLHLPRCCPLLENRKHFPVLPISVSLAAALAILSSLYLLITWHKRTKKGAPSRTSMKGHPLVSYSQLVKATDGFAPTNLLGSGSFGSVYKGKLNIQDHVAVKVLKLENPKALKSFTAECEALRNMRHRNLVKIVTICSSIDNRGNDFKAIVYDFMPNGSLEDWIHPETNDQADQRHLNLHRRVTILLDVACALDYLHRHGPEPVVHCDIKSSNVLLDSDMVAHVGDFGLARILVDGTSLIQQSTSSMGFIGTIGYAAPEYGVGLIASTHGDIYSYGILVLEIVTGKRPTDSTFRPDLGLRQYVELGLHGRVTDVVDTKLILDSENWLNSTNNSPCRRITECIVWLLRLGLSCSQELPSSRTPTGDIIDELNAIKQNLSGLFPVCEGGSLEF
Method in brief: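 Leaves of 4- to 6-week-old hydroponic Kitaake and Ubi::XA21 plants were cut along the midvein into 1–1.5 mm pieces and floated overnight on autoclaved ddH2O. Two pieces per well went into L-012 plus horseradish peroxidase (0.5 to 2 mg/ml), with peptide or mock (ddH2O or peptide buffer). Chemiluminescence was read for 3 h at 0.5 s per reading, n = 6. EC50 was the half-maximal total 3-h ROS over a peptide concentration series.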

XA21 [2] = target: T1, XA21; assay: Ethylene production in Ubi::XA21 rice leaves; assay type: cell-based, rice (Oryza sativa ssp. japonica); conditions: 1 μM peptide, 4 hours, gas chromatography, n = 3, Fig. 3C
Method in brief: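 Ubi::XA21 Kitaake plants (3–4 weeks, hydroponic) were used. Leaves were cut into ~0.3 to 0.5 mm strips and floated on water overnight at room temperature. Strips were then incubated with water or peptide (1 μM) in sealed tubes. Ethylene accumulated in the headspace over 4 h was measured by gas chromatography.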

EC50 (XA21 [1]) [nM]	Ethylene production, result in words (XA21 [2])	Molecule
~30	–	CC(C)C[C@H](N)C(=O)N[C@@H](Cc1c[nH]c2ccccc12)C(=O)N[C@@H](CCCCN)C(=O)N[C@@H](Cc1c[nH]cn1)C(=O)N[C@H](C(=O)NCC(=O)NCC(=O)NCC(=O)N[C@@H](CC(=O)O)C(=O)N[C@@H](Cc1ccc(OS(=O)(=O)O)cc1)C(=O)N1CCC[C@H]1C(=O)N1CCC[C@H]1C(=O)N1CCC[C@H]1C(=O)NCC(=O)N[C@@H](C)C(=O)N[C@@H](CC(N)=O)C(=O)N1CCC[C@H]1C(=O)N[C@@H](CCCCN)C(=O)N[C@@H](Cc1c[nH]cn1)C(=O)N[C@@H](CC(=O)O)C(=O)N1CCC[C@H]1C(=O)N1CCC[C@H]1C(=O)N1CCC[C@H]1C(=O)N[C@@H](CCCNC(=N)N)C(=O)O)C(C)C [RaxX24-sY] (H-LWKHVGGGD[sY]PPPGANPKHDPPPR-OH; N-terminus and C-terminus assumed)
–	but not RaxX21-Y	HVGGGDYPPPGANPKHDPPPR [RaxX21-Y]
